Data set [1] can be described thus: Half life in Sprague-Dawley rat liver microsomes at 2 uM in presence of NADPH measured up to 1 hr by HPLC analysis. The format is ADME, Microsome. The method, boiled down:
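Compound at 2 μM incubated at 37 °C with liver microsomes (1 mg/mL), 3 mM MgCl2 and 0.1 M phosphate buffer pH 7.4; 5 min preincubation, then started with 3 mM NADPH. Aliquots (n = 3) at 0, 10, 20, 30, 45, 60 min quenched with ice-cold acetonitrile, centrifuged, supernatant by HPLC. t1/2 from linear-regression kinetic constant k.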
A general note: Microsomes from liver hold many membrane-bound enzymes, among them those of drug oxidation.

In another data set the target is CDK9/cyclin T1 (Homo sapiens, UniProt P50750). Description: Inhibition of recombinant full-length human CDK9/cyclinT1 using KTFCGTPEYLAPEVRREPRILSEEEQEMFRDFDYIADWC peptide as substrate measured after 40 mins in presence of [gamma33P]ATP by scintillation counting method. The format is protein-complex assay. The gist of the method:
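IC50 against CDK9/cyclin T1, determined by the outsourced Eurofins KinaseProfiler service. Values are the mean of two independent experiments.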

The target of data set [2] is Mitogen-activated protein kinase 11 (Homo sapiens) (UniProt Q15759). Description: Inhibition of recombinant full-length human SAPK2b at 1 uM using myelin basic protein as substrate measured after 40 mins in presence of [gamma33P]ATP by scintillation counting method relative to control.
The target of data set [3] is Insulin-like growth factor 1 receptor (Homo sapiens) (UniProt P08069). Description: Inhibition of recombinant human activated IGF1R (959 to end residues) at 1 uM using KKKSPGEYVNIEFG as substrate measured after 40 mins in presence of [gamma33P]ATP by scintillation counting method relative to control.
For data set [4], the target named is Dual specificity protein kinase CLK1 (Homo sapiens) (UniProt P49759). Description: Inhibition of recombinant human CLK1 (130 to end residues) at 1 uM using ERMRPRKRQGSVRRRV as substrate measured after 40 mins in presence of [gamma33P]ATP by scintillation counting method relative to control.
Data set [5] concerns NCI-H1299. Description: Inhibition of tumorsphere formation in human H1299 cells assessed as reduction in side population ratio at 0.25 to 1 uM by PI/Hoechst 33342 staining based flow cytometry. The format is functional, cell-based. A general note: Flow cytometry measures light scatter and fluorescence of single cells or particles in a stream.
In data set [6] the test system is RAF proto-oncogene serine/threonine-protein kinase (Homo sapiens), P04049 [Y340D,Y341D]. Description: Inhibition of recombinant human c-RAF Y340D/Y341D double mutant ([…]) at 1 uM using inactive MEK1 as substrate measured after 40 mins in presence of [gamma33P]ATP by scintillation counting method relative to control.
For data set [7], the species on record is Homo sapiens. Description: Inhibition of recombinant full-length human JNK2alpha2 S51N mutant at 1 uM using ATF2 as substrate measured after 40 mins in presence of [gamma33P]ATP by scintillation counting method relative to control.
For data set [8], the target named is Testis-specific serine/threonine-protein kinase 3 (Homo sapiens) (UniProt Q96PN8). Description: Inhibition of recombinant full-length human TSSK3 at 1 uM using AMARAASAAALARRR as substrate measured after 40 mins in presence of [gamma33P]ATP by scintillation counting method relative to control.
In the next data set the test system is A549. Description: Downregulation of SOX2 in human A549 cells at 0.25 to 1 uM by Western blot analysis. The format is functional, cell-based. In general terms: A western blot detects proteins with antibodies after separation by electrophoresis.
Data set [9] has as its target Serine/threonine-protein kinase pim-1 (Homo sapiens) (UniProt P11309). Description: Inhibition of recombinant full-length human Pim-1 at 1 uM using KKRNRTLTV as substrate measured after 40 mins in presence of [gamma33P]ATP by scintillation counting method relative to control.
The target of data set [10] is Maternal embryonic leucine zipper kinase (Homo sapiens) (UniProt Q14680). Description: Inhibition of recombinant human MELK (1 to 340 residues) at 1 uM using KKLNRTLSFAEPG as substrate measured after 40 mins in presence of [gamma33P]ATP by scintillation counting method relative to control.
Data set [11] has as its system Mast/stem cell growth factor receptor Kit (Homo sapiens), P10721 [D816H]. Description: Inhibition of recombinant human cKit (544 to end residues) D816H mutant at 1 uM using GGMEDIYFEFMGGKKK as substrate measured after 40 mins in presence of [gamma33P]ATP by scintillation counting method relative to control. The method, boiled down: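 Single-point inhibition at 1 µM was measured in the Eurofins KinaseProfiler panel. Values are the mean of two independent experiments.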

Data set [12] has as its target High affinity nerve growth factor receptor (Homo sapiens) (UniProt P04629). Description: Inhibition of recombinant human TRKA (440 to end residues) at 1 uM using KKKSPGEYVNIEFG as substrate measured after 40 mins in presence of [gamma33P]ATP by scintillation counting method relative to control.
For data set [13], the system named is NCI-H1299. Description: Antitumour activity against human H1299 cells xenografted in Balb/c mouse assessed as inhibition of phosphorylation of RNA polymerase 2 CTD domain at Ser 5 residue at 20 to 80 mg/kg, po administered for 3 weeks by […] based light microscopic analysis. The format is functional, organism-based. The gist of the method: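 Tumours came from the H1299 oral-dosing xenograft run for 3 weeks. Formalin-fixed, paraffin-embedded 5-µm sections were deparaffinized and rehydrated. Primary antibodies (CDK9, cyclin T1, p-Rb Ser780, RNAPII CTD Ser5, Oct4) used at 1:100 overnight at 4 °C. Biotinylated secondary for 1 h at room temperature, then ABC-peroxidase/DAB, hematoxylin counterstain and light microscopy.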

For data set [14], the system named is Receptor tyrosine-protein kinase erbB-2 (Homo sapiens), P04626 [G778D]. Description: Inhibition of recombinant human ErbB2 (676 to end residues) G778D mutant at 1 uM using poly(Glu, Tyr) 4:1 as substrate measured after 40 mins in presence of [gamma33P]ATP by scintillation counting method relative to control.
Data set [15] has as its target Ribosomal protein S6 kinase alpha-4 (Homo sapiens) (UniProt O75676). Description: Inhibition of recombinant human MSK2 (2 to end residues) at 1 uM using GRPRTSSFAEGKK as substrate measured after 40 mins in presence of [gamma33P]ATP by scintillation counting method relative to control.
The species named for data set [16] is Homo sapiens. Description: Inhibition of recombinant full-length human AURKA I31F mutant at 1 uM using LRRASLG as substrate measured after 40 mins in presence of [gamma33P]ATP by scintillation counting method relative to control.
The target in data set [17] is Mitogen-activated protein kinase 1 (Homo sapiens) (UniProt P28482). Description: Inhibition of recombinant full-length human MAPK2 at 1 uM using MBP as substrate measured after 40 mins in presence of [gamma33P]ATP by scintillation counting method relative to control.
Data set [18] addresses Cyclin-dependent kinase-like 3 (Homo sapiens) (UniProt Q8IVW4). Description: Inhibition of human full length recombinant human CDKL3 at 1 uM using RRRFRPASPLRGP as substrate measured after 120 mins in presence of [gamma33P]ATP by scintillation counting method relative to control.
Data set [19] addresses Receptor tyrosine-protein kinase erbB-4 (Homo sapiens) (UniProt Q15303). Description: Inhibition of recombinant human ErbB4 (706 to 991 residues) at 1 uM using poly(Glu, Tyr) 4:1 as substrate measured after 40 mins in presence of [gamma33P]ATP by scintillation counting method relative to control.

Molecules are shown by their SMILES. Activity calls are given as the source filed them. The rule behind the calls is not given here.

Sequence of Cyclin-dependent kinase-like 3 (Homo sapiens) (Q8IVW4 whole entry, looked up, the tested form may be a part): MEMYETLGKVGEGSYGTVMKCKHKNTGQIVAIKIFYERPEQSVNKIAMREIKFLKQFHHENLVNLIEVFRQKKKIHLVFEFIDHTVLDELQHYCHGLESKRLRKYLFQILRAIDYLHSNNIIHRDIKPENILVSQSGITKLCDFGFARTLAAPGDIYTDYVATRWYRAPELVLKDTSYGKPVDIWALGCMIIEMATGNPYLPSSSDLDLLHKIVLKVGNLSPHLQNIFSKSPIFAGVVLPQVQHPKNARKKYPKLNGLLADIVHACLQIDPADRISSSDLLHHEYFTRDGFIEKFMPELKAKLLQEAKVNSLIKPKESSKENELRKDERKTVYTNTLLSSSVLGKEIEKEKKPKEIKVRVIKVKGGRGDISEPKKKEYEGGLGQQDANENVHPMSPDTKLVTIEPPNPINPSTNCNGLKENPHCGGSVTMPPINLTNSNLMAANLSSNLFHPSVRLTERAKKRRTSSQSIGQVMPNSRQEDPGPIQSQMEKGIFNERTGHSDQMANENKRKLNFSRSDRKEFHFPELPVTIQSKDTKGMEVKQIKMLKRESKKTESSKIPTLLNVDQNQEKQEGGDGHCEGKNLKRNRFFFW
Sequence of Serine/threonine-protein kinase pim-1 (Homo sapiens) (P11309 whole entry, looked up, the tested form may be a part): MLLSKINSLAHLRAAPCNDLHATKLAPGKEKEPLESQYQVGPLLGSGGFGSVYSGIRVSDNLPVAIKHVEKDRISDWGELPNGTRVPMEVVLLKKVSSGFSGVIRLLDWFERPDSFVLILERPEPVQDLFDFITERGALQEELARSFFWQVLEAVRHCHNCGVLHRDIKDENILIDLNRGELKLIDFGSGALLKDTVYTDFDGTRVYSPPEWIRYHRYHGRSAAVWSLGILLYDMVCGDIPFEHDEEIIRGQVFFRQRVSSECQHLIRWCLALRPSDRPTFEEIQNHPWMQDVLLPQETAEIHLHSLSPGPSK
Sequence of Mitogen-activated protein kinase 1 (Homo sapiens) (P28482 whole entry): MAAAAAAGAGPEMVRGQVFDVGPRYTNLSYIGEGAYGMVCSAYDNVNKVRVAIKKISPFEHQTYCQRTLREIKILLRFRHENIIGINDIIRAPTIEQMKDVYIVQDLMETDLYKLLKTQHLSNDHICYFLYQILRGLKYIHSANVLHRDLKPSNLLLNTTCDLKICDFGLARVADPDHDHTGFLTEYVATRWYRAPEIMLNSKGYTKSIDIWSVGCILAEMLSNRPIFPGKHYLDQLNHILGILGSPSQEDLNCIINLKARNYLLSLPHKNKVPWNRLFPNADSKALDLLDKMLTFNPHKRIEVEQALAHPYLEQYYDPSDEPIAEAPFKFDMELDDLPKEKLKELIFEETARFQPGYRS
Sequence of Dual specificity protein kinase CLK1 (Homo sapiens) (P49759 whole entry, looked up): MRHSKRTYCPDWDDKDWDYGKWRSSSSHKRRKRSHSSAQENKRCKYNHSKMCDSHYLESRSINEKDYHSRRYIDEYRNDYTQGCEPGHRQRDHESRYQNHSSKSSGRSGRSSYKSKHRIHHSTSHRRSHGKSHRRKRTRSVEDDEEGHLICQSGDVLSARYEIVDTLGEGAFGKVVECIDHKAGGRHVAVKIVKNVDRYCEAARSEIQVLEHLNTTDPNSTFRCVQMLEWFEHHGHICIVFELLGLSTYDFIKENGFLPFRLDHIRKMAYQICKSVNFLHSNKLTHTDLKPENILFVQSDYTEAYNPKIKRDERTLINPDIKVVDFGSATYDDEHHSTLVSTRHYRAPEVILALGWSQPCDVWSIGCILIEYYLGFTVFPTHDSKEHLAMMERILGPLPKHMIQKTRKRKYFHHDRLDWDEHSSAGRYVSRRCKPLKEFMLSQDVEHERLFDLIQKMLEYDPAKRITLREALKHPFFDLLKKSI
Sequence of CDK9/cyclin T1 (O60563 whole entry): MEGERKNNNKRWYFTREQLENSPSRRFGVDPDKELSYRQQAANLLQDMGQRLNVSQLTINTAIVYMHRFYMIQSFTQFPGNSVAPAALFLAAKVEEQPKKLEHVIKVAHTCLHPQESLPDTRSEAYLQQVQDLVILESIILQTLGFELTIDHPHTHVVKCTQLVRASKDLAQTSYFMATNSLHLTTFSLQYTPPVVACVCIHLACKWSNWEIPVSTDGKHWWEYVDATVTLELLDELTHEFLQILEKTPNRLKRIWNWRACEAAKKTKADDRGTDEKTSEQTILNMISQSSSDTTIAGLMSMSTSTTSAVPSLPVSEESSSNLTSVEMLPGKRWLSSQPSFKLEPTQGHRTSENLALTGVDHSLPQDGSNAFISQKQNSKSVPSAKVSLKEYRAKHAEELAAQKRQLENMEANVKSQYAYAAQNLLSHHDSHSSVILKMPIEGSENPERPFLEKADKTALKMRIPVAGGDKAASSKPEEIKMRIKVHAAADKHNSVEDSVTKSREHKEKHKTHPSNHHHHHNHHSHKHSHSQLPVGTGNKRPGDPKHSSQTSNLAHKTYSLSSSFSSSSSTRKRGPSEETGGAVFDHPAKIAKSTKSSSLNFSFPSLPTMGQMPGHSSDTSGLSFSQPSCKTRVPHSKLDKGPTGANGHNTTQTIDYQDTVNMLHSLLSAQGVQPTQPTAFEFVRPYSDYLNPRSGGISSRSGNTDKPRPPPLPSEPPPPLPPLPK
Sequence of CDK9/cyclin T1 (P50750 whole entry): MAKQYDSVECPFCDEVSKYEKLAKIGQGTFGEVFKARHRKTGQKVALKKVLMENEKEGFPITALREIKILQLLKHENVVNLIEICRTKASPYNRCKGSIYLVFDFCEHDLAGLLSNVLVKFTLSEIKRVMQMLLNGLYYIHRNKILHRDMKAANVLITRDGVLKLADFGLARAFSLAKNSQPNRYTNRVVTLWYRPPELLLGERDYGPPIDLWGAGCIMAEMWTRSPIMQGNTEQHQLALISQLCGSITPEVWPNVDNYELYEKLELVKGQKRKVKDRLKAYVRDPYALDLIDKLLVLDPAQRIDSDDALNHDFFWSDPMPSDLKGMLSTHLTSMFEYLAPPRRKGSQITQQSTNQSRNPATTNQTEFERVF
Sequence of RAF proto-oncogene serine/threonine-protein kinase (Homo sapiens), P04049 [Y340D,Y341D] (P04049 whole entry Y340D/Y341D): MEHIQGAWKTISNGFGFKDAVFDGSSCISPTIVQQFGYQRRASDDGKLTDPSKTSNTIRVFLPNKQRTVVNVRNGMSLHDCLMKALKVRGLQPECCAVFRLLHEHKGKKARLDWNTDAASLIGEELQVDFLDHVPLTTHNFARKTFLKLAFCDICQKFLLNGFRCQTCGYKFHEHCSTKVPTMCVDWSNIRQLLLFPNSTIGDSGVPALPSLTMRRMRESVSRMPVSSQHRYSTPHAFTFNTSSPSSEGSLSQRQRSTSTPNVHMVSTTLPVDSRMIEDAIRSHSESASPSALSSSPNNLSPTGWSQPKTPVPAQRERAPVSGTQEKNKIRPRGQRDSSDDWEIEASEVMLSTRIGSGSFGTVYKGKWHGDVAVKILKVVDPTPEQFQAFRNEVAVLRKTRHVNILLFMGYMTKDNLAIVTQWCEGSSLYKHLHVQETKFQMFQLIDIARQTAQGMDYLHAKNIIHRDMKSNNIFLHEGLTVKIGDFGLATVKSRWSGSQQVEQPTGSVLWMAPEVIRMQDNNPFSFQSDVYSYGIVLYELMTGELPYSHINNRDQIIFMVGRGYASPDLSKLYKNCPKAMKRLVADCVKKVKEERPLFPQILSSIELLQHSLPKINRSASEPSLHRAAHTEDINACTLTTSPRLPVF
Sequence of Mast/stem cell growth factor receptor Kit (Homo sapiens), P10721 [D816H] (P10721 whole entry D816H): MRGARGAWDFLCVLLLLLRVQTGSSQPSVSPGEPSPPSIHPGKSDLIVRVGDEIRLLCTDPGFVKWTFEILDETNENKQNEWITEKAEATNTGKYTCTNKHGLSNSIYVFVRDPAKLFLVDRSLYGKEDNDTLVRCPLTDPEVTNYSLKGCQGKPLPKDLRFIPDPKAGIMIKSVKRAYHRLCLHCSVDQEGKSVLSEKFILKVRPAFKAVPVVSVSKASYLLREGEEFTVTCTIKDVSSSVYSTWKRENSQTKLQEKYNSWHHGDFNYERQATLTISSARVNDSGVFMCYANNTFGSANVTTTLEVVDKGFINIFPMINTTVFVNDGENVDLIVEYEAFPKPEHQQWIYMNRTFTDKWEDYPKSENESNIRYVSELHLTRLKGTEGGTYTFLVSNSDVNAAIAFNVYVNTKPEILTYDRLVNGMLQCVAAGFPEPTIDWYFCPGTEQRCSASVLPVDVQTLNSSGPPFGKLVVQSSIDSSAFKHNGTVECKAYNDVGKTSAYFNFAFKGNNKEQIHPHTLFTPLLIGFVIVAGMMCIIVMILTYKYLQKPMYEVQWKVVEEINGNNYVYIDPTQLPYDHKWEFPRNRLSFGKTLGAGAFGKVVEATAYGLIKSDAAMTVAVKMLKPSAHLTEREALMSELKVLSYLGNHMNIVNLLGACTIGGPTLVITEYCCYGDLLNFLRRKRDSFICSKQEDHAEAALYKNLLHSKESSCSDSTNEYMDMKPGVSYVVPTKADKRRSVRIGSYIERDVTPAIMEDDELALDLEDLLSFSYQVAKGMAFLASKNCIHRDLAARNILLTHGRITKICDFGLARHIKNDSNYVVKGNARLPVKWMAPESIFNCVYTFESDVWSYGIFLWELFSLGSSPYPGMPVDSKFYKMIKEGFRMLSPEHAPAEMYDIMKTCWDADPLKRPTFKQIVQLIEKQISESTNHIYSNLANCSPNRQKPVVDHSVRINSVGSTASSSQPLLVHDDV
Sequence of Mitogen-activated protein kinase 11 (Homo sapiens) (Q15759 whole entry): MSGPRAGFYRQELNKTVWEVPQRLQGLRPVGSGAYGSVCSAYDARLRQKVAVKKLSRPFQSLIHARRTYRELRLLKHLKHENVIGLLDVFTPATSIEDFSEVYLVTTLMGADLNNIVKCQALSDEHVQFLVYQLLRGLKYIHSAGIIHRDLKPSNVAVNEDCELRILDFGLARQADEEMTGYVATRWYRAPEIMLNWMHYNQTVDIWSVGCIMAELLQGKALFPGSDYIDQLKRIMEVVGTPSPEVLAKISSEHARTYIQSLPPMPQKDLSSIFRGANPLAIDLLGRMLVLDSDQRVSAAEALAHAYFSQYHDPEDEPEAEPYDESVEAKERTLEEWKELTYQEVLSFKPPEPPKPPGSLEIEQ

As to `CN(C)C(=O)c1cc2cnc(Nc3ccc(NC(=O)CCCCCCCN=C=S)cc3)nc2n1C1CCCC1`, the half-life at 2 µM in [1] was found to be 40.8 min. For the same compound, on CDK9/cyclin T1, the IC50 came out at 11 nM. Moreover, the inhibition came out at 27% in data set [2]; 0% in [3]; 14% in data set [4]; 33% in [6]; 40% in the data set listed under Homo sapiens [7]; 4% in data set [8]. The inhibition is 8% in [9]; 88% in data set [10]; 59% in [11]; 77% in data set [12]; -1% in data set [14]; 6% in [15]. Moreover, the inhibition in the data set filed under Homo sapiens [16] came out at 95%; in [17] it was 7%; in [18], 53%; in [19], 24%. Moreover, the inhibition entry in the data set with NCI-H1299 [5] is “Active”. The result in the data set with A549 and in the data set on NCI-H1299 [13] was Active.

By half-life is commonly meant the time in which the quantity being followed falls by half. What is called IC50 is the concentration that inhibits the measured activity by half. A word on the inhibition: it is the change of the read-out against control, counted positive when it falls.
